# Data reported in ChEMBL document CHEMBL1122634 (J Med Chem, 1984).
# Assays:
# [1] = species: Rattus norvegicus; experiment: (§1) Tissue to blood ratio 10 min after injection of compound & Estradiol; format: functional
# How it was run: (§2)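 Immature female Fisher rats, about 50 g. […] Rats were killed at 10 min and tissue and blood radioactivity counted. Results are tissue-to-blood ratios, mean ± SD of five rats, compared between paired animals by paired Student's t test (p < 0.05 significant).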
# [2] = species: Rattus norvegicus; experiment: as §1; format: functional; how it was run: as §2; remark: listed apart in the source
# [3] = species: Rattus norvegicus; experiment: as §1; format: functional; how it was run: as §2; remark: listed apart in the source
# [4] = system: Rattus norvegicus; experiment: In vivo blood distribution of [11C]-labeled compound in Fisher rat 10 min after injection via caudal vein.; format: ADME, organism-based; details: iv
# How it was run: (§3)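 Immature female Fisher rats, 3-4 weeks old, about 50 g. Tracer was HPLC-purified, dried, redissolved in ethanol and diluted in saline. […] Animals were killed by cardiac puncture at 10 min and tissues counted. Values are % injected dose/g normalized to 100 g body weight, mean ± SD of five rats. Rats were paired (with/without carrier) and compared by paired Student's t test.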
# [5] = species: Rattus norvegicus; experiment: (§4) Tissue to blood ratio 10 min after injection of compound; format: functional; how it was run: as §2
# [6] = species: Rattus norvegicus; experiment: as §4; format: functional; how it was run: as §2; remark: listed apart in the source
# [7] = species: Rattus norvegicus; experiment: as §4; format: functional; how it was run: as §2; remark: listed apart in the source
# [8] = system: Rattus norvegicus; experiment: In vivo uterus distribution of [11C]-labeled compound in Fisher rat 10 min after injection via caudal vein along with 18 ug of unlabeled estradiol.; format: ADME, organism-based; details: iv; how it was run: as §3
# [9] = species: Rattus norvegicus; experiment: as §1; format: functional; how it was run: as §2; remark: listed apart in the source
# [10] = system: Rattus norvegicus; experiment: In vivo adrenals distribution of [11C]-labeled compound in Fisher rat 10 min after injection via caudal vein.; format: ADME, organism-based, Adrenal gland; details: iv; how it was run: as §3
# [11] = system: Rattus norvegicus; experiment: In vivo spleen distribution of [11C]-labeled compound in Fisher rat 10 min after injection via caudal vein.; format: ADME, organism-based; details: iv; how it was run: as §3
# [12] = system: Rattus norvegicus; experiment: In vivo adrenals distribution of [11C]-labeled compound in Fisher rat 10 min after injection via caudal vein along with 18 ug of unlabeled estradiol.; format: ADME, organism-based, Adrenal gland; details: iv; how it was run: as §3
# [13] = species: Rattus norvegicus; experiment: as §4; format: functional; how it was run: as §2; remark: listed apart in the source
# [14] = system: Rattus norvegicus; experiment: In vivo ovaries distribution of [11C]-labeled compound in Fisher rat 10 min after injection via caudal vein.; format: ADME, organism-based, Female gonad; details: iv; how it was run: as §3
# [15] = species: Rattus norvegicus; experiment: as §1; format: functional; how it was run: as §2; remark: listed apart in the source
# [16] = system: Rattus norvegicus; experiment: In vivo blood distribution of [11C]-labeled compound in Fisher rat 10 min after injection via caudal vein along with 18 ug of unlabeled estradiol.; format: ADME, organism-based; details: iv; how it was run: as §3
# [17] = species: Rattus norvegicus; experiment: as §4; format: functional; how it was run: as §2; remark: listed apart in the source
# [18] = system: Rattus norvegicus; experiment: In vivo kidneys distribution of [11C]-labeled compound in Fisher rat 10 min after injection via caudal vein along with 18 ug of unlabeled estradiol.; format: ADME, organism-based, Kidney; details: iv; how it was run: as §3
# [19] = system: Rattus norvegicus; experiment: In vivo kidneys distribution of [11C]-labeled compound in Fisher rat 10 min after injection via caudal vein.; format: ADME, organism-based, Kidney; details: iv; how it was run: as §3
# [20] = species: Rattus norvegicus; experiment: as §4; format: functional; how it was run: as §2; remark: listed apart in the source
# [21] = species: Rattus norvegicus; experiment: as §1; format: functional; how it was run: as §2; remark: listed apart in the source
# [22] = system: Rattus norvegicus; experiment: In vivo uterus distribution of [11C]-labeled compound in Fisher rat 10 min after injection via caudal vein.; format: ADME, organism-based; details: iv; how it was run: as §3
# [23] = species: Rattus norvegicus; experiment: as §1; format: functional; how it was run: as §2; remark: listed apart in the source
# [24] = species: Rattus norvegicus; experiment: as §1; format: functional; how it was run: as §2; remark: listed apart in the source
# [25] = system: Rattus norvegicus; experiment: In vivo liver distribution of [11C]-labeled compound in Fisher rat 10 min after injection via caudal vein along with 18 ug of unlabeled estradiol.; format: ADME, organism-based; details: iv; how it was run: as §3
# [26] = system: Rattus norvegicus; experiment: In vivo lung distribution of [11C]-labeled compound in Fisher rat 10 min after injection via caudal vein along with 18 ug of unlabeled estradiol.; format: ADME, organism-based; details: iv; how it was run: as §3
# [27] = system: Rattus norvegicus; experiment: In vivo ovaries distribution of [11C]-labeled compound in Fisher rat 10 min after injection via caudal vein along with 18 ug of unlabeled estradiol.; format: ADME, organism-based, Female gonad; details: iv; how it was run: as §3
# [28] = system: Rattus norvegicus; experiment: In vivo lung distribution of [11C]-labeled compound in Fisher rat 10 min after injection via caudal vein.; format: ADME, organism-based; details: iv; how it was run: as §3
# [29] = system: Rattus norvegicus; experiment: In vivo liver distribution of [11C]-labeled compound in Fisher rat 10 min after injection via caudal vein.; format: ADME, organism-based; details: iv; how it was run: as §3
# [30] = species: Rattus norvegicus; experiment: as §4; format: functional; how it was run: as §2; remark: listed apart in the source
# [31] = species: Rattus norvegicus; experiment: as §4; format: functional; how it was run: as §2; remark: listed apart in the source
# [32] = system: Rattus norvegicus; experiment: In vivo muscle distribution of [11C]-labeled compound in Fisher rat 10 min after injection via caudal vein along with 18 ug of unlabeled estradiol.; format: ADME, organism-based, Muscle tissue; details: iv; how it was run: as §3
# [33] = system: Rattus norvegicus; experiment: In vivo muscle distribution of [11C]-labeled compound in Fisher rat 10 min after injection via caudal vein.; format: ADME, organism-based, Muscle tissue; details: iv; how it was run: as §3
# [34] = system: Rattus norvegicus; experiment: In vivo spleen distribution of [11C]-labeled compound in Fisher rat 10 min after injection via caudal vein along with 18 ug of unlabeled estradiol.; format: ADME, organism-based; details: iv; how it was run: as §3
# [35] = species: Rattus norvegicus; experiment: as §1; format: functional; how it was run: as §2; remark: listed apart in the source
# [36] = species: Rattus norvegicus; experiment: as §4; format: functional; how it was run: as §2; remark: listed apart in the source
# [37] = species: Rattus norvegicus; experiment: as §4; format: functional; how it was run: as §2; remark: listed apart in the source
# [38] = species: Rattus norvegicus; experiment: as §1; format: functional; how it was run: as §2; remark: listed apart in the source
# [39] = species: Rattus norvegicus; experiment: as §4; format: functional; how it was run: as §2; remark: listed apart in the source
# [40] = species: Rattus norvegicus; experiment: as §1; format: functional; how it was run: as §2; remark: listed apart in the source
# [41] = species: Rattus norvegicus; experiment: as §4; format: functional; how it was run: as §2; remark: listed apart in the source
# [42] = species: Rattus norvegicus; experiment: as §4; format: functional; how it was run: as §2; remark: listed apart in the source
# [43] = species: Rattus norvegicus; experiment: as §1; format: functional; how it was run: as §2; remark: listed apart in the source
# [44] = species: Rattus norvegicus; experiment: as §4; format: functional; how it was run: as §2; remark: listed apart in the source
# [45] = species: Rattus norvegicus; experiment: as §1; format: functional; how it was run: as §2; remark: listed apart in the source
# [46] = species: Rattus norvegicus; experiment: as §1; format: functional; how it was run: as §2; remark: listed apart in the source
# [47] = species: Rattus norvegicus; experiment: as §4; format: functional; how it was run: as §2; remark: listed apart in the source
# [48] = species: Rattus norvegicus; experiment: as §1; format: functional; how it was run: as §2; remark: listed apart in the source
Compound,Injected dose/g [4] [%],Injected dose/g [8] [%],Injected dose/g [10] [%],Injected dose/g [11] [%],Injected dose/g [12] [%],Injected dose/g [14] [%],Injected dose/g [16] [%],Injected dose/g [18] [%],Injected dose/g [19] [%],Injected dose/g [22] [%],Injected dose/g [25] [%],Injected dose/g [26] [%],Injected dose/g [27] [%],Injected dose/g [28] [%],Injected dose/g [29] [%],Injected dose/g [32] [%],Injected dose/g [33] [%],Injected dose/g [34] [%],also measured
CCOC(=O)NC1CC[C@H]2[C@@H]3CCc4cc(O)ccc4[C@H]3CC[C@]12C (stereo partly drawn),0.9,7.8,14.3,2.3,21.6,6.5,1.3,6.1,4.2,4.5,12.8,5.1,7.4,3.1,9.4,3.2,1.6,3.6,Ratio [1]: 9.1; Ratio [2]: 6; Ratio [3]: 14.9; Ratio [5]: 1.4; Ratio [6]: 9.4; Ratio [7]: 4.8; Ratio [9]: 1.8; Ratio [13]: 9.1; Ratio [15]: 4.3; Ratio [17]: 2.8; Ratio [20]: 18; Ratio [21]: 6.2; Ratio [23]: 2.7; Ratio [24]: 3.7; Ratio [30]: 5.5; Ratio [31]: 3.7
CCOC(=O)NCCOc1ccc(C(CC)C(CC)c2ccc(O)cc2)cc1 (stereo not drawn),0.81,6.2,6.5,2.4,5.3,2.5,1.3,5.1,2.9,5,7.8,2.1,3.5,2.1,8.5,1.3,1.1,1.6,Tissue/Blood ratio [35]: 9.4; Tissue/Blood ratio [36]: 3; Tissue/Blood ratio [37]: 2.5; Tissue/Blood ratio [38]: 2.8; Tissue/Blood ratio [39]: 1.2; Tissue/Blood ratio [40]: 3.3; Tissue/Blood ratio [41]: 6.3; Tissue/Blood ratio [42]: 9; Tissue/Blood ratio [43]: 3.1; Tissue/Blood ratio [24]: 2.5; Tissue/Blood ratio [44]: 8; Tissue/Blood ratio [45]: 1.9; Tissue/Blood ratio [46]: 1.3; Tissue/Blood ratio [31]: 2.4; Tissue/Blood ratio [47]: 3.7; Tissue/Blood ratio [48]: 5.4
